What was measured:
Dipeptidyl peptidase 4 = Dipeptidyl peptidase 4 (Sus scrofa, UniProt P22411); assay: Drug metabolism in minipig plasma assessed as DDP-4-meditaed GLP1(9 to 37 residues) formation by measuring half life at 1 uM by LC-MS analysis; type: ADME; details: pig
Procedure, shortened: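 Heparinized mini-pig plasma diluted 4:1 with 0.1 M PBS pH 7.4, pre-warmed 30 min at 37°C with peptide, then combined (1 uM final) and kept at 37°C. Aliquots taken at 5–300 min were quenched in 3 volumes methanol with internal standard, centrifuged and water-diluted. Analysed by ESI+ QTOF LC-MS against 20–2000 nM plasma calibrators, with %-remaining normalised to the 15 min sample; n = 3.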

[1] = target: T1, Neuropeptide Y receptor type 1 (Homo sapiens, UniProt P25929); assay: Activation of human Y1R expressed in HEK293 cells assessed as inhibition of isoproterenol-induced increase in intracellular cAMP levels by calcium 5 dye-based FLIPR assay; type: functional, cell-based
T1 sequence (P25929 whole entry): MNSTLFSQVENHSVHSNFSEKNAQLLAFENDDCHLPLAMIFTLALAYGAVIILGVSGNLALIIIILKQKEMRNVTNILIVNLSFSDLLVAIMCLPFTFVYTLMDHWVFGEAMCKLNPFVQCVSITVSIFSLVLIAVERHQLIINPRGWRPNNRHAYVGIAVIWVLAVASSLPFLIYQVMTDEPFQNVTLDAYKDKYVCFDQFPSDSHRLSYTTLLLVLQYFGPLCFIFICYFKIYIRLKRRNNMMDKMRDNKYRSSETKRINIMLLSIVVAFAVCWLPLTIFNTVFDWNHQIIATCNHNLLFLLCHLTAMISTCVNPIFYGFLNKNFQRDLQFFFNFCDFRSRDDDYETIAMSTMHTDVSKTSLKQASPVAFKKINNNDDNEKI

[2] = Displacement of [125I]-PYY(1 to 36 residues) from mouse Y2R expressed in HEK293 cell membranes after 2 hrs by scintillation proximity assay
[3] = target: Neuropeptide Y receptor type 4 (Mus musculus, UniProt Q61041); assay: Displacement of [125I]-PP from mouse Y4R expressed in HEK293 cell membranes after 2 hrs by scintillation proximity assay
Neuropeptide Y receptor type 4, sequence (Q61041 whole entry, the tested form may be a part): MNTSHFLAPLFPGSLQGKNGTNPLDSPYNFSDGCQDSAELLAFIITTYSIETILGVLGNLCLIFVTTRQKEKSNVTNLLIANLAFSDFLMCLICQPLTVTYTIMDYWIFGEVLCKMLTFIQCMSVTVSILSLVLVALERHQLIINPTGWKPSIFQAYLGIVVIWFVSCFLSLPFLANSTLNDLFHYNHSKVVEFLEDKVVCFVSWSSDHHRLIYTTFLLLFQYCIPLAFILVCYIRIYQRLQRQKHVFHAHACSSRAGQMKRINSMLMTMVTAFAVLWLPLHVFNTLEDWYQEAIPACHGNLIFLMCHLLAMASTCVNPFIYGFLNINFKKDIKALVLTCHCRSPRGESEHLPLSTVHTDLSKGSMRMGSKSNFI

[4] = Displacement of [125I]-PYY(1 to 36 residues) from mouse Y1R expressed in HEK293 cell membranes after 2 hrs by scintillation proximity assay
[5] = target: T2, Neuropeptide Y receptor type 2 (Homo sapiens, UniProt P49146); assay: Activation of human Y2R expressed in HEK293 cells assessed as inhibition of isoproterenol-induced increase in intracellular cAMP levels by calcium 5 dye-based FLIPR assay; type: functional, cell-based
T2 sequence (P49146 whole entry): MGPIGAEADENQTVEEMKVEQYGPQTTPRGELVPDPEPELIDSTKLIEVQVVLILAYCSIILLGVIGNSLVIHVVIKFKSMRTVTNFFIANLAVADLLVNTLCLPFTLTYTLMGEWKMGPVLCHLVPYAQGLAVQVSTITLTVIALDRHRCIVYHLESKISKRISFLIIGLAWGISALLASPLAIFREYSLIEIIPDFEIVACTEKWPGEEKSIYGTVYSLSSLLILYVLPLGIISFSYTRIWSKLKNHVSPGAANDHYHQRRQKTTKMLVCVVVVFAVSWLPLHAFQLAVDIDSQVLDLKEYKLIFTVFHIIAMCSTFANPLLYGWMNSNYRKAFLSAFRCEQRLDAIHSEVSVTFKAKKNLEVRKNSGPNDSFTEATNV

[6] = target: T1, Neuropeptide Y receptor type 1; assay: Displacement of [125I]-PYY(1 to 36 residues) from human Y1R expressed in BHK-21 cell membranes after 2 hrs by scintillation proximity assay
[7] = target: T3, Neuropeptide Y receptor type 5 (Mus musculus, UniProt O70342); assay: Displacement of [125I]-PYY(1 to 36 residues) from mouse Y5R expressed in HEK293 cell membranes after 2 hrs by scintillation proximity assay
T3 sequence (O70342 whole entry): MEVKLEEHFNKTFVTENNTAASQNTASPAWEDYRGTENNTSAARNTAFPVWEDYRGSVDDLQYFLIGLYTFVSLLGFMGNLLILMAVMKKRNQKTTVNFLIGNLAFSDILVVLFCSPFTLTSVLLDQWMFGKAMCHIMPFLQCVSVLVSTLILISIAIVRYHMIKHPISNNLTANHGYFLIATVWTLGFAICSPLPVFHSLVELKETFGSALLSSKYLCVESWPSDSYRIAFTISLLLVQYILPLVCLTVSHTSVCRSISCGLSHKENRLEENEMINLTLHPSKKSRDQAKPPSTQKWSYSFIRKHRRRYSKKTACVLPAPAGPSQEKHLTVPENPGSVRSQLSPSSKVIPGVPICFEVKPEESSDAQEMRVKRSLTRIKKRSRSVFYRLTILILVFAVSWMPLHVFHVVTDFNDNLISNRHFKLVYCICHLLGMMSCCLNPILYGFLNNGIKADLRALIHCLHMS

[8] = target: T2, Neuropeptide Y receptor type 2; assay: Displacement of [125I]-PYY(1 to 36 residues) from human Y2R expressed in CHO cell membranes after 2 hrs by scintillation proximity assay

Dipeptidyl peptidase 4, sequence (P22411 whole entry, the tested form may be a part): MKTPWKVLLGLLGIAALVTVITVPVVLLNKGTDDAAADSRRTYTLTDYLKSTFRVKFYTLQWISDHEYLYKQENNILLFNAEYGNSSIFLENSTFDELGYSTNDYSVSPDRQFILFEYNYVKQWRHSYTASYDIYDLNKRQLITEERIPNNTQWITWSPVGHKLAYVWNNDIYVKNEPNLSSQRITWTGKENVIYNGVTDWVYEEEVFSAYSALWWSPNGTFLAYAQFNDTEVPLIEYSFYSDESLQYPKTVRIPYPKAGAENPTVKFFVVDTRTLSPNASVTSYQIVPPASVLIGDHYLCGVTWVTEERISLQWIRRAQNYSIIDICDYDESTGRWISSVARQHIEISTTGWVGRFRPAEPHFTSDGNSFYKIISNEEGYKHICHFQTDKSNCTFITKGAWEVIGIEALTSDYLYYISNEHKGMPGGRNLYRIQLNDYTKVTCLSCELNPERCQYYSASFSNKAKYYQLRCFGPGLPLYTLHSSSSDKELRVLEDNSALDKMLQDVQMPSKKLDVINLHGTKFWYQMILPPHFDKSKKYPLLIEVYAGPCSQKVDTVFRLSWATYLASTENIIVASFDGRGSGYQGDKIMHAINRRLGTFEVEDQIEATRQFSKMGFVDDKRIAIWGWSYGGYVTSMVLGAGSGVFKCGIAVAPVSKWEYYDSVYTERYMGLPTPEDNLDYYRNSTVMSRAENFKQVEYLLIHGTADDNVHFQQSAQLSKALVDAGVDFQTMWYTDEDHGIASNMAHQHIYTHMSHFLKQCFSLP

Row | SMILES | t1/2 (Dipeptidyl peptidase 4) | EC50 ([1]; read-out: EC50) | EC50 ([1]; read-out: pEC50 (converted)) | IC50 [2] | pIC50 [2] | EC50 [3] | IC50 [4] | pIC50 [4] | EC50 ([5]; read-out: EC50) | EC50 ([5]; read-out: pEC50 (converted)) | Ki [6] | EC50 [7] | Ki [8]
1 | CC[C@H](C)[C@H](NC(=O)[C@H](Cc1ccccc1)NC(=O)[C@H](CCC(=O)O)NC(=O)[C@H](CCCCN)NC(=O)[C@H](C)NC(=O)[C@H](C)NC(=O)[C@H](CCC(N)=O)NC(=O)CNC(=O)[C@H](CCC(=O)O)NC(=O)[C@H](CC(C)C)NC(=O)[C@H](Cc1ccc(O)cc1)NC(=O)[C@H](CO)NC(=O)[C@H](CO)NC(=O)[C@@H](NC(=O)[C@H](CC(=O)O)NC(=O)[C@H](CO)NC(=O)[C@@H](NC(=O)[C@H](Cc1ccccc1)NC(=O)[C@@H](NC(=O)CNC(=O)[C@H](CCC(=O)O)NC(=O)[C@H](C)NC(=O)[C@@H](N)Cc1c[nH]cn1)[C@@H](C)O)[C@@H](C)O)C(C)C)C(=O)N[C@@H](C)C(=O)N[C@@H](Cc1c[nH]c2ccccc12)C(=O)N[C@@H](CC(C)C)C(=O)N[C@H](C(=O)N[C@@H](CCCCN)C(=O)NCC(=O)N[C@@H](CCCN=C(N)N)C(=O)NCC(=O)O)C(C)C | 46 min | – | – | – | – | – | – | – | – | – | – | – | –
2 | CC[C@H](C)[C@H](NC(=O)[C@H](Cc1ccc(O)cc1)NC(=O)[C@H](CCCNC(=N)N)NC(=O)[C@H](CCCNC(=N)N)NC(=O)[C@H](CC(C)C)NC(=O)[C@H](CC(=O)O)NC(=O)[C@H](C)NC(=O)[C@H](C)NC(=O)[C@H](Cc1ccc(O)cc1)NC(=O)[C@H](CCC(N)=O)NC(=O)[C@H](C)NC(=O)[C@H](CCSC)NC(=O)[C@H](CCC(N)=O)NC(=O)[C@H](CCC(=O)O)NC(=O)[C@@H]1CCCN1C(=O)[C@@H](NC(=O)[C@H](C)NC(=O)[C@H](CC(N)=O)NC(=O)[C@H](CC(=O)O)NC(=O)CNC(=O)[C@@H]1CCCN1C(=O)[C@H](Cc1ccc(O)cc1)NC(=O)[C@@H](NC(=O)[C@@H]1CCCN1C(=O)[C@H](CCC(=O)O)NC(=O)[C@H](CC(C)C)NC(=O)[C@@H]1CCCN1C(=O)[C@H](C)N)C(C)C)[C@@H](C)O)C(=O)N[C@@H](CC(N)=O)C(=O)N[C@@H](CCSC)C(=O)N[C@@H](CC(C)C)C(=O)N[C@H](C(=O)N[C@@H](CCCNC(=N)N)C(=O)N1CCC[C@H]1C(=O)N[C@@H](CCCNC(=N)N)C(=O)N[C@@H](Cc1ccc(O)cc1)C(=O)O)[C@@H](C)O | – | > 30 nM | > 31.6 nM | > 1000 nM | < 6 | 0.1 nM | 10 nM | 8 | > 30 nM | > 31.6 nM | 50 nM | 2.5 nM | 5 µM

Source: ChEMBL document CHEMBL4261636, “Design of Y2 Receptor Selective and Proteolytically Stable PYY3-36 Analogues” (J Med Chem, 2018)
